Measurements published in ChEMBL document CHEMBL4513216, “Probing the Open Global Health Chemical Diversity Library for Multistage-Active Starting Points for Next-Generation Antimalarials” (ACS Infect Dis, 2020).

assay: Toxicity liver stage against HepG2, at 10uM; assay type: cell-based; parameters: test concentration 10 uM, cell line HepG2-A16-CD81EGFP; settings: human, HepG2-A16-CD81EGFP cells; read-out: INHIBITION
How it was run: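 Uninfected HepG2-A16-CD81EGFP cells, 3 × 10^3 per well, 1536-well, plated on prespotted compound at 10 μM final, parasite-free screening media added to match infected plates; puromycin 10 μM positive, DMSO 0.5% negative; run in parallel with 48 h PbLuc assay at 37 °C, 5% CO2; viability by CellTiter-Glo luminescence, normalized to controls.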

| Structure (SMILES) | cytotoxicity at 10 µM [%] |
| --- | --- |
| CC(C)C[C@H](N)c1nnc(SCC(=O)Nc2ccc(Br)cc2)o1 | -4.99 |
| COc1ccc(-c2noc([C@@H]3C[C@@H](O)CN3C3CCOCC3)n2)cc1 | -1.7 |
| CC(=O)N1CCC(N2CCOC[C@H]2c2nc(-c3cccnc3)c[nH]2)CC1 | 1.35 |
| CCNC(=O)N1CCC(OC)c2ccccc2N(CC(=O)NC)C(=O)C1 (centres undefined) | 5.5 |
| CCc1c(C)sc2nc3n(CCN4CCCCC4)nc(SC)n3c(=O)c12 | 2.68 |
| COc1ccc2nnc(CCCC(=O)NCc3ccccc3OC)n2n1 | -5.95 |
| O=C(NCc1cccs1)C1CCN(c2cc(-n3ccnc3)ncn2)CC1 | -3.27 |
| O=c1ccc(-n2ccnc2)nn1CCNS(=O)(=O)c1ccccc1Cl | -0.947 |
| O=C(c1ccc2[nH]cnc2c1)N1CCC(Oc2ccccn2)CC1 | 1.59 |
| CC(=O)N1CCN(c2cc(N(C)C)cnn2)CC1 | 1.37 |
| N#CCC(=O)NCc1nnc2n1CCN(Cc1nccs1)C2 | -149 |
| Cc1ccc(NCc2cnc3n2CCN(c2ncccn2)CC3)nn1 | 7.31 |
| O=C(Cn1cc(C(=O)O)ccc1=O)NCc1ccc(F)cc1Cl | -0.581 |
| Cc1ccc(C)c(-n2ccc3nc(N4CCCC4)ncc3c2=O)c1 | 18.6 |
| Cn1cnc2c1C(COCc1cccnc1)N(Cc1ccccn1)CC2 (centres undefined) | -13.3 |
| COc1ccc(NC(=O)c2cnc(C3CCN(C)CC3)nc2C)cc1 | -1.46 |
| CCCN1C[C@H](NC(=O)c2cc(C)no2)[C@@H](c2ccc(OC)cc2)C1 | -27.3 |
| Cc1c(C(=O)N2CCC(O)(CN(C)C)C2)c2ccccc2n1C (centres undefined) | 3.49 |
| CCn1cc(CN2C[C@@H]3CCCN3C[C@H]2CCSC)cn1 | -25.4 |
| OC1(Cn2ccc3ncccc32)CCN(Cc2cccnc2)CC1 | 5.72 |
| COCCC(=O)N1CCCC1c1nc(O)cc(-c2ccccn2)n1 (centres undefined) | -5.86 |
| Cc1csc2c(=O)n3c(nc12)CCN(C(=O)c1ccccn1)CC3 | -10.2 |

| Structure (SMILES) | cytotoxicity at 10 µM [%] |
| --- | --- |
| CC(C)c1nnc(NC(=O)N(C)Cc2ccncc2)s1 | 5.28 |
| Cc1csc(CN(C)S(=O)(=O)c2ccc(C)c(N(C)C)c2)n1 | 13.7 |
| O=C(Nc1ccc(-c2csnn2)cc1)N1CCC(N2CCCC2)C1 (centres undefined) | -8.79 |
| CS(=O)(=O)NCCCn1ccc2ccccc21 | 4.77 |
| CC(C(=O)NCCc1ccc2c(c1)OCCO2)n1cncn1 (centres undefined) | 6.89 |
| Cn1nc(C(=O)NCCc2ccc(OC3CCCC3)cc2)ccc1=O | -2.61 |
| CCn1ccnc1CN1CCN(c2ccc3nnc(C)n3n2)CC1 | 3.35 |
| COCCOc1ccc(S(=O)(=O)Nc2cccc(O)c2F)cc1C | 27.7 |
| Cc1cc(C)n(CC(C)CNC(=O)NCc2csc(C)n2)n1 (centres undefined) | 11 |
| CN(Cc1nc(C2CC2)no1)C1CCS(=O)(=O)C1 (centres undefined) | 13.2 |
| Cc1cc(CN2CCN(CC(=O)NC3(C#N)CCCCC3)CC2)on1 | 5.83 |
| Cc1cc(CNC(=O)N2CCN(C(C)c3cccnc3)CC2)c(C)o1 (centres undefined) | -8.54 |
| CCOC(=O)NCCC(=O)NCc1ccc(Oc2cccc(F)c2)nc1 | 10.9 |
| CCn1cc(C(=O)NCC(OC)c2cccc(Cl)c2)cn1 (centres undefined) | -8.87 |
| CC(C)NC(=O)CCN1CCCC1c1cccc2c1OCCO2 (centres undefined) | 0.354 |
| NC(=O)c1cccc(CNC(=O)NCCOc2ccc(F)c(F)c2)c1 | 9.77 |
| Fc1ccc(OCC2CCCO2)c(NCc2noc(C3CC3)n2)c1 (centres undefined) | 9.61 |
| Cc1noc(C)c1CN1CCN(C(=O)CCn2cncn2)CC1 | 0.975 |
| CC(NC(=O)C1=NN(C)C(=O)CC1)c1ccccc1Cl (centres undefined) | 0.665 |
| CCc1ncc2c(n1)CN(Cc1cc(C)on1)CC2 | -16.7 |
| CC(CN1CCCC1=O)NC(=O)c1cc(=O)[nH]c2ccc(Cl)cc12 (centres undefined) | -7.14 |
| OC1CCN(c2ccccc2NCc2nc(-c3cccs3)no2)CC1 | 10.8 |

| Structure (SMILES) | cytotoxicity at 10 µM [%] |
| --- | --- |
| CSC(C)C(=O)N(C)C1CCN(c2ccc(Cl)cc2)CC1 (centres undefined) | 0.204 |
| Cc1nc(CN2CCCC(N(C)c3ccc(C#N)cn3)C2)no1 (centres undefined) | -6.76 |
| Cc1cc(NC(=O)N2CCCC2C(C)(C)O)c2ncccc2c1 (centres undefined) | 6.87 |
| c1cnnc(NCC2CN(CCn3cccn3)CCO2)c1 (centres undefined) | 5.53 |
| CCN(CC)C(=O)CCNc1cncc(-n2nc(C)cc2C)n1 | 2.41 |
| CC(C)(C)c1n[nH]c(C2CN(C(=O)c3cc(C4CC4)on3)CCO2)n1 (centres undefined) | -15.8 |
| CS(=O)(=O)NCc1ncn2c1CN(C(=O)C1CCCCC1)CCC2 | -71.2 |
| CC[C@H](C)[C@H](N)C(=O)N1CC(=O)c2sc(NC3CCCCC3)nc2C1 | -13.7 |
| Fc1ccc(-c2n[nH]cc2-c2ccnc(NCCN3CCCC3)n2)cc1 | 9.05 |
| O=C1CC(C(=O)N2CCc3sccc3C2)CN1Cc1cccnc1 (centres undefined) | -1.18 |
| Cc1nn(C)c2nc(N(CCN(C)C)CC3CCCO3)sc12 (centres undefined) | -4.62 |
| COc1ccc2c(C)nc(N3CCN([C@H]4CCCC[C@@H]4O)CC3)nc2c1 | 7.24 |
| COc1ccc(N2CCN(C(=O)[C@@H]3C[C@@H](O)CN3)CC2(C)C)cc1 | 4.95 |
| CN1CCCC2(CCN(c3cc(C(F)(F)F)nc(N(C)C)n3)C2)C1=O (centres undefined) | 13.1 |
| Cc1cccc(C)c1OC1CN(Cc2cnc(-c3ccco3)nc2)C1 | 6.17 |
| O=S(=O)(c1ccc(-c2cnco2)cc1)N1CCC2(CCCNC2)C1 (centres undefined) | -27.3 |
| CCCc1nc(C(=O)N2C[C@H](CO)C[C@H](CN3CCOCC3)C2)cs1 | 3.79 |
| Cc1nc(CN(CCc2ccccc2)C2CCN(C)CC2)no1 | -4 |
| COc1ccc(CC2CN(C3CCSCC3)CCO2)cc1 (centres undefined) | 4.49 |
| CCOCC1(CNCc2cc(O)c3cc(C)ccc3n2)CC1 | -9.19 |
| CN(C)C(C(=O)NCC1(C)COC1)c1cccc(F)c1 (centres undefined) | -6.41 |
| Cc1ccccc1CCC1CCCN(Cc2nnc(-c3ccco3)o2)C1 (centres undefined) | -116 |

| Structure (SMILES) | cytotoxicity at 10 µM [%] |
| --- | --- |
| CCC(C(=O)NCc1noc(Cc2cccs2)n1)n1cccn1 (centres undefined) | -1.91 |
| COc1ccc(CN2C[C@@H](CN(C)C)[C@@H](CO)C2)c(Cl)c1OC | -8.44 |
| Cc1ccc(CN(C)C(=O)c2n[nH]c(N)c2-c2ccccc2)o1 | -4.81 |
| COC(=O)C1Cc2nc[nH]c2CN1Cc1ccc(Sc2ncccn2)o1 (centres undefined) | -3.94 |
| COc1ccc(C)cc1S(=O)(=O)N[C@H]1CN(C(C)=O)C[C@@H]1C1CC1 | -3.64 |
| CCc1nc(N2CCC3(CCC(=O)N(CCCO)C3)CC2)no1 | 0.814 |
| CCCN1CCCn2nc(CNC(=O)CCc3scnc3C)cc2C1 | 1.47 |
| Cn1cc(C(=O)NC(Cn2cccn2)C(C)(C)C)cn1 (centres undefined) | -6.36 |
| Cn1nnnc1SCC1COc2ccccc2O1 (centres undefined) | -1.94 |
| CC(=O)N1CCCN(C(=O)NCCOc2ccc3c(c2)CCC3)CC1 | -1.84 |
| COc1c(CNC(c2ccccc2)c2ccc(F)cc2)c(C)nn1C (centres undefined) | -5.16 |
| CC(C)c1nccn1C1CCCN(C(=O)c2cc(C(N)=O)cs2)C1 (centres undefined) | -2.61 |
| Cc1cnn(CC2CCCN2C(=O)c2csc(C(C)C)n2)c1 (centres undefined) | 4.89 |
| O=C(COc1ccc2c(c1)CCC2)N1CCCC(n2cccn2)C1 (centres undefined) | -2.58 |
| Cn1cccc1C(=O)Nc1cc(F)ccc1OCC1CCCO1 (centres undefined) | -7.59 |
| Cc1ccccc1NS(=O)(=O)c1cc2c(c(C(=O)O)c1)OCCO2 | -11.7 |
| Cc1cc(C)n(CC2CCCN2C(=O)c2c[nH]c3ncccc23)n1 (centres undefined) | -0.808 |
| COc1cccc2cc(CNCc3ccnc(N4CCOCC4)c3)oc12 | -8.55 |
| Cc1nn(C)c(Cl)c1C1CCCN1C(=O)c1ccc2nncn2c1 (centres undefined) | -10.2 |
| CC(C)c1cc(C(=O)NCCN2CCCS2(=O)=O)n[nH]1 | -9.91 |
| CN(C(=O)NCc1ccncc1)C1CCN(c2ccccc2)C1=O (centres undefined) | -13.5 |
| OC(COc1ccccc1)CN1CCC(c2ccn[nH]2)CC1 (centres undefined) | -3.76 |

| Structure (SMILES) | cytotoxicity at 10 µM [%] |
| --- | --- |
| Cc1occc1CNC(=O)N(CCCO)C1CCc2ccccc21 (centres undefined) | -0.842 |
| Cc1occc1C(=O)NCc1ccc(N2CCCC(C(N)=O)C2)cc1 (centres undefined) | 1.49 |
| O=C(Cc1csc(-c2ccco2)n1)N1CCN(CCO)CC1 | -0.337 |
| Cc1oc(C)c(C(=O)NCc2cccc(NC(=O)CN(C)C)c2)c1C | -6.54 |
| Cc1ccc(N2CCCC(NCc3ccc(C)o3)C2)nn1 (centres undefined) | 0.0722 |
| CC(=O)N(Cc1ncc(C)o1)C1CCN(Cc2noc(C)n2)C1 (centres undefined) | 0 |
| O=C(O)C1(Cc2ccc(-c3cccs3)cc2)CCNC1 (centres undefined) | -0.74 |
| Fc1ccc(OCCCNC2=NCCCN2)cc1 | -7.91 |
| COc1cc(CN2CCn3c(CO)nnc3C2)ccc1OC(C)C | -25.4 |
| Cc1cc(C)c(N(CC(O)CNCc2ccccc2)S(C)(=O)=O)c(C)c1 (centres undefined) | -12.7 |
| O=C(N1CCCC1)N1CCO[C@H]2[C@@H](Oc3ccccn3)CC[C@@H]21 | 8.95 |
| O=C1COC2(CCN(Cc3nccs3)CC2)CN1c1ccccc1 | -114 |
| CS(=O)(=O)N1CCOCC2(CCN(Cc3ccoc3)CC2)C1 | 2.64 |
| Cc1ccc(CN2CC3(CCN(C(=O)c4cscn4)C3)C2)s1 | -10.3 |
| Cc1ccc(CN2CCC(F)(F)C3(CCN(c4cnccn4)C3)C2)o1 (centres undefined) | -3.71 |
| O=C([C@@H]1COC[C@H]2CN(C3CCCC3)C[C@H]21)N1CCCO1 | -0.262 |
| O=C(c1ccoc1)N1CC[C@@H](N2CCOCC2)[C@@H]1Cc1ccccc1 | -82 |
| O=C1NC2(CCN(Cc3ccc(F)cc3)CC2)CC1c1ccncc1 (centres undefined) | 3.16 |
| CCn1ncc2c1C(COCC1CC1)CN(S(=O)(=O)N(C)C)C2 (centres undefined) | -10.4 |
| CN(C)CC(=O)N1CCC2(CC1)COC(COc1ccccn1)C2 (centres undefined) | -3.14 |
| O=C(C1CCOCC1)N1C[C@@H]2CC[C@H]1CN(Cc1ccncc1)C2 | -11 |
